# IDE cell activ: boosts human insulin-degrading enzyme activity in HEK cells; FAbeta-B cleavage, fluorescence polarization; 0% vehicle, 100% cell-free pure enzyme wells; 0.073% of 340,000 active; activation, % at 5.96 µM; P14735; AID 493087;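 active means activation above the mean of all tested compounds plus 3 SD, set per screening campaign, cut at about 17% in these data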
# CSN deneddyl inh: blocks human CSN-mediated cullin deneddylation; Purified CSN, SCF-Nedd8-OG deneddylation, fluorescence polarization; 0.38% of 360,000 active; inhibition, % at 12.5 µM; Q92905;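 active means pattern-corrected inhibition above about 35%, with an unprinted fluorescence ratio check between 0.5 and 1.5, limit read from the data, passing the limit was not always enough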;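 further: 0% = enzyme with substrate and 100% = substrate without enzyme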
# Target sequence (Q92905 whole entry, looked up, one chain of several): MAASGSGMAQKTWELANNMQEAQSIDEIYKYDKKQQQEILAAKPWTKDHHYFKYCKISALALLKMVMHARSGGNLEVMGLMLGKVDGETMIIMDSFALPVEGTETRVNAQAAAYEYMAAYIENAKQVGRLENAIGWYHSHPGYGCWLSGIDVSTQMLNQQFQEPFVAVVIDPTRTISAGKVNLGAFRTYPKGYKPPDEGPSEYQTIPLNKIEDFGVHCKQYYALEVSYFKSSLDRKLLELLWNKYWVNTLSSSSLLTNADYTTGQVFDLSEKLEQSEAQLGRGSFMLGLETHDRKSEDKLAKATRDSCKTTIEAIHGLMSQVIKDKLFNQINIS
#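 Test system: Human Csn5 produced in HEK293T cells | Compound: 12.5 µM single point | Times: 90 min, room temperature | Signal: Fluorescence polarization readout | Read-out basis: % inhibition of substrate cleavage by Csn5 | Controls: no-enzyme wells high, enzyme-with-substrate wells low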
# HNF4A DNA FP: change in binding of human HNF4 alpha to DNA; activity change, % at 10 µM; P41235; HNF4a-FITC DNA binding, fluorescence polarization, 1 h; 0.3% of 360,000 active; in the data active means activity change above about 30%, passing the limit was not always enough
# Tb MetRS inh: blocks T. brucei methionyl-tRNA synthetase activity; purified T. brucei MetRS, ATP depletion, Kinase-Glo luminescence; inhibition, % at 11.9 µM; 0.4% of 360,000 active;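 active means inhibition above a per-plate cutoff of the control wells' mean inhibition plus 3 SD, cut at about 5.5% in these data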;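 further: 0% = DMSO wells median and 100% = median of wells with control inhibitor compound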
#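 technique = Kinase-Glo luminescence, ATP depletion format | system = purified MetRS (methionyl-tRNA synthetase) enzyme from Trypanosoma brucei | timing = 15 min preincubation, 2 h reaction, all 25 °C | evaluation = percent inhibition versus plate control medians | dosing = single dose, 11.9 µM final nominal, 0.9% final DMSO | also added = substrates ATP, L-methionine and bulk Escherichia coli tRNA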
# TPT1 inhibitor: blocks Candida albicans tRNA 2'-phosphotransferase; recombinant caTPT1, FP RNA substrate dephosphorylation; inhibition, % at 5 µM; 0.81% of 300,000 active; AID 1962;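 active means inhibition above the mean of all tested compounds plus 3 SD, set per screening campaign, cut at about 24% in these data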;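 further: plate controls were DMSO alone for no effect and ferristatin control at 100 nM for full effect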
# IDE cell inh: cellular human IDE inhibition | P14735 | HEK cells, FAbetaB cleavage, fluorescence polarization | inhibition, % at 5.59 µM | 0.41% of 320,000 active;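 active means percent inhibition above the average of all tested compounds plus 3 SD, set per screening campaign, cut at about 16% in these data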;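 further: IDE supplied by intact live HEK cells; FP after avidin binding of uncleaved biotin substrate so inhibition keeps polarization high; 0% = DMSO wells and 100% = 60 µM reference IDE inhibitor Ii1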
# TbMetRS confirm: confirmation of Trypanosoma brucei MetRS inhibitors; shares compounds with Tb MetRS inh; T. brucei MetRS enzyme, luminescence (ATP depletion); 93% of 1,400 active; inhibition, % at 11.9 µM; in the data active means inhibition above about 7%
# Jurkat tox: Jurkat T cell cytotoxicity for MetRS hits; shares compounds with Tb MetRS inh; Jurkat cells viability, ATP luminescence; inhibition, % at 8.3 µM; 12% of 1,400 active; in the data active means inhibition above about 15%;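 further: 0% = vehicle and 100% = reference inhibitor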
# TbMetRS FP orth: orthogonal test for Trypanosoma brucei MetRS inhibitors | AID 651607 | inhibition, % at 11.9 µM | purified T. brucei MetRS, fluorescence polarization | shares compounds with Tb MetRS inh | 44% of 1,400 active; in the data active means inhibition above about 17%;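 further: 0% = vehicle wells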
# Starred values were filed as active, the others as inactive; . = no result given. Compounds with a hit are over-represented: about 1.7% of the library has one in this group of screens.
SMILES,IDE cell activ,CSN deneddyl inh,HNF4A DNA FP,Tb MetRS inh,TPT1 inhibitor,IDE cell inh,TbMetRS confirm,Jurkat tox,TbMetRS FP orth
Cc1cc(NS(=O)(=O)c2ccc(Nc3nc(-c4ccc(O)cc4)cs3)cc2)no1,3.7,-10.9,-3.7,5.7*,0.6,1.6,10.8*,-0.5,0.0
Cc1cccc(/C=C/C(=O)c2cc(Br)ccc(=O)c2O)c1,-0.1,25.3,1.9,0.2,21.0,0.8,.,.,.
CC1(Cc2ccc(C(F)(F)F)o2)C(=O)Nc2cc(-c3ccc(F)cc3F)ccc21 (stereo not given),.,2.3,-0.2,-0.1,.,.,.,.,.
O=C(Nc1ccc(F)c(Cl)c1)C1CC(=O)n2c(nc3ccccc32)N1 (stereo not given),6.3,0.1,0.8,74.4*,-0.8,1.2,89.5*,7.2,76.2*
Clc1ccc(CN2C3=NCCN3c3ccccc32)cc1Cl,3.1,7.3,1.6,7.4*,2.5,1.4,11.6*,15.8*,0.7
COc1ccc(C(=O)/C=C2\Sc3ccccc3N2C)cc1,.,-10.3,-1.4,-1.0,2.1,-6.7,.,.,.
O=C(NCC(=O)N(c1cccc(F)c1)C(C(=O)NC1CCCC1)c1cccnc1)c1cccs1 (stereo not given),1.6,-0.4,5.8,-0.5,1.1,1.9,.,.,.
NC(=O)C1CCN(C(=O)/C(=C/c2ccccc2)NC(=O)c2ccccc2)CC1,0.9,0.0,3.2,-0.5,.,.,.,.,.
Nc1ccccc1Nc1cc(-c2ccccc2)[nH]n1,2.9,10.5,13.0,5.8*,.,.,4.7,96.2*,-4.1
O=C(Nc1ccccc1OC(F)F)c1ccc(-n2cncn2)c([N+](=O)[O-])c1,0.8,-2.0,-0.9,18.8*,0.8,-3.4,51.7*,-10.1,21.8*
COc1cccc(CN=C2Nc3ccccc3CS2)c1,6.7,-4.3,-1.8,6.1*,0.3,0.1,10.7*,13.3,3.2
Cc1ccc(OCCSc2nc3ncnc(N)c3[nH]2)cc1,-4.5,6.7,-1.1,0.7,-2.4,7.2,.,.,.
O=C(CSc1ncc(-c2ccccc2)[nH]1)Nc1ccccc1,0.3,-0.6,-5.8,2.1,-1.2,6.5,.,.,.
O=C(Cn1cnnn1)NCCc1ccc(Cl)cc1Cl,-1.6,-3.0,1.8,9.4*,-3.0,-5.4,17.6*,3.4,13.3
O=C(Nc1nc2c(Cl)cccc2s1)c1ccc(Br)o1,-6.2,4.3,0.8,6.8*,1.9,-2.2,4.4,-4.9,3.8
CCCCN(C)Cc1c(C)[nH]c2ccc(C)cc2c1=O,-1.6,-1.6,-3.5,10.5*,-0.8,1.0,21.1*,-3.8,5.7
CC(C)c1nc2cc(C(=O)N3CCN(c4cnccn4)CC3)ccc2o1,0.1,-1.4,0.9,-0.3,2.3,-3.9,.,.,.
O=C(CN(Cc1ccc(Cl)cc1)C(=O)CNS(=O)(=O)c1ccc(F)cc1)NCC1CCCO1 (stereo not given),-2.9,2.5,1.6,0.2,0.8,3.1,.,.,.
O=S(=O)(Nc1nccs1)c1ccc(NCc2cc(Br)cc(Br)c2O)cc1,2.6,-0.7,-3.0,35.5*,-2.6,0.4,67.7*,-8.9,24.1*
COc1cc2c(=O)n(CC3CCCO3)c(=O)n(CC(=O)Nc3ccccc3)c2cc1OC (stereo not given),-0.6,6.4,-1.4,0.5,-4.1,-0.5,.,.,.
O=C(NCCCNC(=O)c1cnccn1)c1ccc(Br)cc1,3.9,1.3,-1.6,-0.2,-0.6,0.3,.,.,.
COc1ccc(-c2nn(-c3ccccc3)cc2/C=C2/SC(=S)N(Cc3ccco3)C2=O)c(C)c1,5.8,3.7,4.8,-0.8,-1.5,-5.3,.,.,.
Cc1ccc(C2CC2C(=O)NNC(=S)Nc2cccc(Cl)c2)cc1 (stereo not given),0.6,-0.7,4.2,6.5*,0.9,-2.3,13.8*,-0.1,9.6
CCN1CCN(C(=O)C(C)Nc2ccc(OC)cc2OC)CC1 (stereo not given),5.8,4.2,10.7,-0.6,2.1,-4.8,.,.,.
CCN(CC)c1ccc(/C=N/NC(=O)Cc2nnc(NC(=O)Nc3ccccc3)s2)cc1,0.9,-0.7,3.1,8.4*,0.9,7.7,9.2*,2.7,5.0
SMILES,IDE cell activ,CSN deneddyl inh,HNF4A DNA FP,Tb MetRS inh,TPT1 inhibitor,IDE cell inh,TbMetRS confirm,Jurkat tox,TbMetRS FP orth
COc1ccccc1CN=C1Nc2ccccc2CS1,4.5,-10.8,-0.1,12.7*,-4.0,7.3,31.8*,-3.5,11.1
Cc1nn(CC(=O)NCCc2ccc(Cl)cc2Cl)c(C)c1[N+](=O)[O-],1.9,5.0,-1.2,16.1*,2.7,1.8,33.4*,-4.3,14.0
O=C(NCc1ccco1)c1cnc2sccn2c1=O,1.9,2.4,-5.1,0.1,-2.1,2.1,.,.,.
CCOc1ccc(C(=O)Nc2ccc(N3CCN(C)CC3)cc2)cc1Br,-4.2,4.5,1.6,-1.0,0.1,3.3,.,.,.
Cc1cc(Br)ccc1NC(=O)CNC(=O)c1ccc(-n2cncn2)c([N+](=O)[O-])c1,0.2,-0.4,-0.2,26.8*,0.2,-1.0,63.1*,0.8,29.4*
N=c1n(Cc2ccc(Cl)cc2)c2ccccc2n1CC(O)COc1ccccc1 (stereo not given),11.1,-11.8,2.5,-0.1,-0.3,2.4,.,.,.
NS(=O)(=O)c1ccc(CCNC(=O)CCCn2c(=O)[nH]c3ccc(Br)cc3c2=O)cc1,3.1,-0.2,0.7,13.5*,-7.4,1.1,21.8*,-6.5,12.8
Cc1cc(Br)ccc1NC(=O)c1ccc(-n2cncn2)c([N+](=O)[O-])c1,0.0,-0.6,-0.3,32.1*,-1.5,4.1,79.2*,1.6,52.4*
NC(=S)Nc1cccc(-c2n[nH]c(=S)o2)c1,4.4,-0.9,-2.8,13.6*,1.0,-1.6,35.4*,0.8,16.8*
Cc1cccc(OCC(=O)NCC(=O)N/N=C/c2cccs2)c1,4.3,0.9,-0.8,0.1,0.8,-0.6,.,.,.
Cc1ccc(C(=O)O)cc1NC(=O)CSc1ncnc2sc3c(c12)CCC3,7.8,3.3,-5.1,-1.2,1.3,1.7,.,.,.
NC(Cc1ccc(Cl)cc1)c1csc(NC(=O)Nc2ccccc2)n1 (stereo not given),.,-2.2,0.5,60.6*,.,.,86.9*,12.0,85.3*
COc1ccc(N2CCN(CCNC(=O)Nc3ccc(Cl)cc3)CC2)cc1,5.9,0.8,1.0,12.1*,-0.2,5.9,25.5*,6.8,13.4
Cc1ccc(Nc2ccc(C(=O)O)cc2N)cc1,.,.,.,.,1.8,0.1,.,.,.

# Screens deposited in PubChem BioAssay by several laboratories.
